STAT3 activator: IL-6 driven STAT3 reporter potentiators, primary screen, U3A cells, luciferase, luminescence, MLSCN library; IL-6 STAT3-luciferase reporter; 100% = signal with IL-6 EC80 alone; activation (% of control), % at 5.6 µM; 0.91% of 190,000 active; AID 871, 2007;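 active means activation above the screen-wide mean of compound activation plus 3 SD, cut at about 130% in these data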;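 further: 0% = background luminescence of wells with medium and substrate only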
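Material: human STAT1-deficient U3A cells with stable STAT3-luciferase reporter / Probe or stimulus: IL-6 stimulus at 33 ng/mL final / Schedule: 1 h compound pre-exposure, 6 h IL-6 stimulation, 37 °C / Technique: luminescence / Read-out basis: percent of IL-6-only median luminescence / Control set: IL-6-only high control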
STAT3 inh: IL-6 driven STAT3 reporter inhibitors, primary screen, U3A cells, luciferase, luminescence, MLSCN library. IL-6 STAT3-luciferase reporter; host cell line lacks STAT1. inhibition, % at 5.5 µM. 0.89% of 190,000 active;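 active means inhibition above the mean inhibition across all screened compounds plus 3 SD, cut at about 44% in these data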;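 further: 0% = DMSO only wells and 100% = 100 µM nifuroxazide control wells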
STAT1 blocker: STAT1 signaling inhibitors, primary screen, cell-based, HTS, luciferase reporter. NIH 3T3 STAT1-luciferase reporter, IFN-gamma, luminescence. inhibition, % at 5.5 µM. 0.35% of 200,000 active;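 active means inhibition above a set limit, the mean inhibition across all tested compounds plus 3 SD, cut at about 34% in these data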;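 further: 0% = IFN-gamma with DMSO and 100% = IFN-gamma with 300 µM nifuroxazide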
HSP90 refold inh: HSP90 inhibitors, primary screen, cell lysate, luminescence. inhibition, % at 5.6 µM. AID 1789, 2009. Rabbit reticulocyte lysate, luciferase refolding luminescence, 3 h. 0.91% of 290,000 active;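 active means inhibition above the screen-wide mean plus 3 SD, computed separately per campaign, cut at about 16% in these data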;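 further: 0% = DMSO wells and 100% = 60 µM geldanamycin wells; inhibitors lower the luminescence because luciferase stays unfolded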
PPC-1+TRAIL kill: compounds killing PPC-1 cancer cells with TRAIL present, primary screen, TRAIL potentiator project, ATPLite luminescence, uHTS; 0.41% of 220,000 active; cell killing (% activity), % at 4 µM or 5 µM; PPC-1 cells + TRAIL, ATPLite viability luminescence;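 active means cell killing above 50% in the first pass at 4 µM, then a duplicate retest at 5 µM averaging 50% or more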;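 further: plate controls were cells with TRAIL plus DMSO for no effect and medium-only wells lacking cells for full effect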
C8 TRAIL sens: viability loss with TRAIL in NB7+C8 cells, primary screen, TRAIL sensitizer project, cell-based, ATPlite luminescence; inhibition (viability loss, TRAIL sensitization), % at 10 µM; 1% of 360,000 active;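 active means compounds causing at least 50% loss of cell viability in the single-dose screen, relative to plate controls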
* = called active by the depositor; nt = no result shown. Most compounds without a hit are left out; they make up all but 2.3% or so of the library.

SMILES	STAT3 activator	STAT3 inh	STAT1 blocker	HSP90 refold inh	PPC-1+TRAIL kill	C8 TRAIL sens
CC1CCN(C(=O)c2[nH]cnc2C(=O)Nc2ccccc2)CC1	nt	nt	nt	nt	nt	-3
CCOc1ccc(N=Cc2c(C)[nH]n(-c3nc4ccccc4[nH]3)c2=O)cc1	79	21	19	3	74*	87*
Cc1nc(NCc2ccco2)c2c3c(sc2n1)CCC3	167*	-76	-54	1	22	11
O=S(=O)(Nc1cc(Sc2cccc3cccnc23)c(O)c2ccccc12)c1ccc(F)cc1	184*	-96	-45	0	34	nt
C/C(=N/NC(=O)c1ccoc1C)c1ccc(NC(=O)C2CCCC2)cc1	89	15	-40	1	16	0
COCCn1c(-c2ccc(OC(F)(F)C(F)C(F)(F)F)cc2)nc2c1c(=O)[nH]c(=O)n2CC(C)C (stereo not given)	98	8	-8	1	8	-4
Cc1cccc(CC(=O)Nc2cc(C)c3c(=O)oc4ccccc4c3n2)c1	80	32	5	-3	15	52*
CCOC(=O)C1C(c2cc(OC)c(O)c(OC)c2)NC(=S)NC1(O)C(F)(F)F (stereo not given)	98	0	6	4	53*	-2
CCOc1ccc(NC(=O)c2cnccn2)cc1	73	33	-23	9	47	47
O=C(COc1coc(CN2CCc3ccccc3C2)cc1=O)Nc1cccc(F)c1	nt	nt	nt	nt	nt	-4
CC(C)CC(=O)Nc1nc2c(c(=O)[nH]1)CCCC2	105	-4	9	0	19	62*
OCC(O)CN1CCN(c2ccccc2)CC1 (stereo not given)	97	6	-1	4	19	-15
CCN(CC)CCNC(=O)Cn1cnc2sc(C)c(S(=O)(=O)N3CCN(c4ncccn4)CC3)c2c1=O	96	6	-12	-2	22	-7
COc1ccc(-c2cn3c(C)c(C(=O)NC(C)(C)C)sc3n2)cc1	nt	nt	nt	45*	nt	5
O=c1cc(-c2ccccc2)oc2cccc(O)c12	nt	nt	nt	nt	nt	2
CCc1cc2c(N3CCN(c4ccccc4)CC3)ncnc2s1	67	46*	7	1	-13	7
CCC[N+]1(CC#CCC(c2ccccc2)c2ccccc2)CCCCC1	nt	nt	nt	1	nt	36
CCc1ccc(NC(=S)N(Cc2ccccc2)Cc2ccccn2)cc1	97	7	-12	-1	-9	21
COc1ccccc1NC(CC(=O)c1ccccc1)C(=O)OCC(=O)c1ccc(C)c(C)c1 (stereo not given)	107	-8	-26	-2	29	58*
O=C(Cn1c(NCCCO)nc2ccccc21)c1ccco1	95	9	7	16*	0	21
Cc1cccc(NC(=O)/C=C/c2ccc([N+](=O)[O-])s2)c1	110	-14	16	1	11	-12
CC(=O)c1ccc(NC(=O)CN2C(=O)NC(C)(C3CCCCC3)C2=O)cc1 (stereo not given)	nt	nt	nt	nt	nt	0
COc1ccccc1NC(=S)NC(NC(=O)c1ccco1)C(Cl)(Cl)Cl (stereo not given)	104	-2	2	-4	21	3
CCn1cc(CN2CCc3c([nH]c4ccccc34)C2c2cccc(OC)c2)c(C)n1 (stereo not given)	133*	-30	-5	-3	10	-9
O=C(N=Nc1c(O)[nH]c2ccccc12)c1cccs1	90	20	-43	3	43	62*
SMILES	STAT3 activator	STAT3 inh	STAT1 blocker	HSP90 refold inh	PPC-1+TRAIL kill	C8 TRAIL sens
Cc1c(Cl)cccc1NC(=S)N=Nc1c(O)n(CN2CCOCC2)c2ccccc12	102	2	7	4	53*	-4
COC(=O)c1ccc(-c2nc(-c3cccs3)no2)cc1	30	91*	52*	5	34	58*
COc1ccc(-c2nnc(NC(=O)c3ccco3)s2)cc1	nt	nt	nt	2	nt	60*
COc1ccccc1NC(=O)CCc1nnc2ccc(N3CCCCC3)nn12	nt	nt	nt	-2	nt	-21
CC(C)(C)c1ccc(C(=O)Nc2cccc(-n3cnnn3)c2)cc1	nt	nt	nt	-2	nt	71*
CC1=NC(=O)C(N=Nc2ccccc2C)N1c1ccccc1 (stereo not given)	106	-4	-6	1	nt	nt
